Measured values reported in PubChem BioAssay.
The source made the active and inactive calls.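 How the source made its calls, unless noted: active means Her2 level under about 52% in both replicate screens, with viability over 70% of control (limit read from the data); inconclusive means Her2 under the limit in one screen only, or viability under 70%; inactive means Her2 level above the set limit.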

Experiments:
[1] = reducers of endogenous Her2 protein level, primary screen, SKBR3 breast tumor cells, AlphaScreen, ATP viability (AID 461); details: 18-24 h, measured here: SKBR3 viability, ATP luminescence, at 10 µM;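 on Her2 level: lower value means less Her2 protein in the cells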;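 on viability: percent of carrier control wells set as 100% viability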
[2] = molecular target: Receptor tyrosine-protein kinase erbB-2 (Homo sapiens) (UniProt P04626); assay: as above; details: 18-24 h, at 10 µM, stronger effect = lower value
[3] = SK-BR-3 cell growth inhibitors, pilot screen, 24 h, human (AID 572;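 active means viability at or below 10% of carrier control in both of two separate runs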;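 further: compound exposure lasted between 18 and 24 h rather than exactly 24 h; 100% = carrier-treated control wells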); details: SK-BR-3 viability, CellTiter-Glo luminescence, at 10 µM, stronger effect = lower value
[4] = HUVEC growth inhibition – cell-based, human, primary screen (AID 575;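 active means viability at or below 30% in both replicate assays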;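 further: 100% = median of untreated cell wells with 0.1% DMSO on each plate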); details: HUVEC proliferation, CellTiter-Glo luminescence, 72 h; at 10 µM; stronger effect = lower value
Method in brief: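 Test system: primary human umbilical vein endothelial cells; medium: endothelial basal medium with 2% FBS plus growth supplements; dosing: 10 µM compound only; times: 72 h treatment at 37 °C; signal: CTG luminescence; read-out: % viability relative to median vehicle-well signal on each plate; control set: vehicle and MePR control wells; plate: 384-well, collagen-coated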

[5] = growth inhibitors of H69AR lung tumor, primary screen, human, duplicate replicates (AID 580;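 active means viability at or under a set limit in both replicates, limit being median viability minus 3 SD, cut at about 48% in these data, passing the limit was not always enough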;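 further: 100% = mean luminescence of untreated wells and 0% = no signal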); details: H69AR lung tumor cells viability, ATP luminescence, 72 h; at 10 µM; stronger effect = lower value
[6] = reversal of MRP1-mediated doxorubicin resistance, pilot screen, H69AR cells, doxorubicin co-treatment (AID 601;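 active means viability loss from added drug above about 55%, and viability with drug at most 40%, in both replicates, limit read from the data, passing the limit was not always enough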); details: CellTiter-Glo, 72 h, at 10 µM; for differential viability (reversal): stronger effect = higher value
[7] = 384-well plate pilot, post-Golgi transport modulator project, inhibition of yeast transport mutant growth (AID 636; in the data active means inhibition above about 31%); details: absorbance 615 nm, about 18 h, stronger effect = higher value
[8] = growth suppression of yeast trafficking mutant, preliminary HTS, modulators of trafficking downstream of Golgi apparatus project, 1536-format plate, OD 615 nm (AID 637; in the data active means inhibition above about 30%); details: yeast transport mutant growth, absorbance 615 nm, 18 h; stronger effect = higher value
[9] = H69AR cells + 2 uM doxorubicin, measured here: viability with 2 uM doxorubicin, stronger effect = lower value
[10] = H69AR cells, compound alone cytotoxicity

Chain of Receptor tyrosine-protein kinase erbB-2 (Homo sapiens) (P04626 whole entry, looked up): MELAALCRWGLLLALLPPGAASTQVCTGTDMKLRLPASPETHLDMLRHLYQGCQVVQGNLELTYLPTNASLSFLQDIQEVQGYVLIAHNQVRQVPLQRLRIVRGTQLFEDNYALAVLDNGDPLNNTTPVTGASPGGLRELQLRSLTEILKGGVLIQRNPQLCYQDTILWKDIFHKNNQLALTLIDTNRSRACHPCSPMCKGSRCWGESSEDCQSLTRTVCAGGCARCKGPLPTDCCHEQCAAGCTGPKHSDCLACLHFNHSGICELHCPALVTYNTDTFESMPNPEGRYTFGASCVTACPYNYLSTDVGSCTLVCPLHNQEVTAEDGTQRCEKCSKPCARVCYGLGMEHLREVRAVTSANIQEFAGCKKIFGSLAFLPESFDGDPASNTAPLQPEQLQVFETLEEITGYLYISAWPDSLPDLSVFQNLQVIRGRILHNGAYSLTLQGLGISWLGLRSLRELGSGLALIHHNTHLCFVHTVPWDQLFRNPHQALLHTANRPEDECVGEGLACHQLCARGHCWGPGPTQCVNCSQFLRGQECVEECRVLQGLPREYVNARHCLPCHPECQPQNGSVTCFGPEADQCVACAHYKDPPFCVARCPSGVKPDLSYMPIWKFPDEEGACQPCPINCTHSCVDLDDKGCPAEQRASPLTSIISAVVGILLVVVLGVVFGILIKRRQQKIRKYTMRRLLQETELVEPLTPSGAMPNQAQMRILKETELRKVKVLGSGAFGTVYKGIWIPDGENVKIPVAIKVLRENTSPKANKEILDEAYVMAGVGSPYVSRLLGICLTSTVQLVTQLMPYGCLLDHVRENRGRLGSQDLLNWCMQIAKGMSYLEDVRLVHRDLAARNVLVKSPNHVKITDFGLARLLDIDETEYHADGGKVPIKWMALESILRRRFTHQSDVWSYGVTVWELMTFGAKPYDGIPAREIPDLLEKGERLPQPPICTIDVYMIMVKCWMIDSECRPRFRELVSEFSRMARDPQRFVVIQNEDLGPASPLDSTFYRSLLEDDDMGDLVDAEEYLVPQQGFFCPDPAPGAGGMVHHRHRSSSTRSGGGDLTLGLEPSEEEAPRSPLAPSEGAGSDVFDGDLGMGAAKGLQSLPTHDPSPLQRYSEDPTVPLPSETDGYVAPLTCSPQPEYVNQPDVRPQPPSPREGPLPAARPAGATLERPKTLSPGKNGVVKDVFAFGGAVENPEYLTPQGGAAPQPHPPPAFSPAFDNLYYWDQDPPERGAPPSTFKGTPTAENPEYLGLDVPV

Row | SMILES | viability [1] | Her2 level [2] | viability [3] | viability [4] | viability [5] | differential viability (reversal) ([6]; H69AR cells + 2 uM doxorubicin) | viability [6, 9] | viability [6, 10] | inhibition [7] | inhibition [8]
1 | COC(=O)C1=C(C)NC(C)=C(C(=O)OC)C1c1cc2cc(C)ccc2[nH]c1=O | 103% | 66% (inactive) | 103% (inactive) | 84.6% (inactive) | 79.4% (inactive) | 6.74% (inactive) | 72.6% | 79.4% | -3.29% (inactive) | 3.45% (inactive)
2 | CCN(C1CCCCC1)S(=O)(=O)c1ccc(OC)c(C)c1 | 99% | 108% (inactive) | 99% (inactive) | 91.5% (inactive) | 93.1% (inactive) | 15.7% (inactive) | 77.4% | 93.1% | -7.92% (inactive) | -13% (inactive)
3 | Cc1sc2ncn3ncnc3c2c1C | 91% | 96.5% (inactive) | 91% (inactive) | 50.7% (inactive) | 90.5% (inactive) | -8.71% (inactive) | 99.2% | 90.5% | 6.13% (inactive) | 4.26% (inactive)
4 | C/C(=N\O)C(C)/[N+]([O-])=C/c1nc(C)c(C)n1O (stereo not given) | 95.5% | 109% (inactive) | 95.5% (inactive) | 97% (inactive) | 92.8% (inactive) | -8.95% (inactive) | 102% | 92.8% | -0.27% (inactive) | 0.48% (inactive)
5 | Cc1cc(C)cc(NC(=O)N2CCC(c3nc4ccccc4o3)CC2)c1 | 90.5% | 99% (inactive) | 90.5% (inactive) | 88.9% (inactive) | 94.9% (inactive) | 1.69% (inactive) | 93.2% | 94.9% | -4.8% (inactive) | 1.8% (inactive)
6 | COc1ccc(C(=O)N(CCN2CCOCC2)CC(=O)NC2CCCC2)cc1OC | 83.5% | 106% (inactive) | 83.5% (inactive) | 111% (inactive) | 91.6% (inactive) | -0.805% (inactive) | 92.4% | 91.6% | -0.8% (inactive) | 8.36% (inactive)
7 | COCCn1c(COc2ccc(Cl)cc2)nnc1SCC(N)=O | 85.5% | 84.5% (inactive) | 85.5% (inactive) | 98.8% (inactive) | 109% (inactive) | 18.1% (inactive) | 90.8% | 109% | -5.41% (inactive) | 2.54% (inactive)
8 | CCCC(NC(=O)c1ccccc1)c1nc2ccccc2n1Cc1ccc(C(=O)OC)o1 (stereo not given) | 98% | 105% (inactive) | 98% (inactive) | 85.4% (inactive) | 95% (inactive) | 4.1% (inactive) | 90.9% | 95% | -2.76% (inactive) | -9.17% (inactive)
9 | O=C1OCCC1Sc1ncnc2sc3c(c12)CCC3 (stereo not given) | 95.5% | 84.5% (inactive) | 95.5% (inactive) | 97.6% (inactive) | 104% (inactive) | 11.8% (inactive) | 91.9% | 104% | -4.67% (inactive) | -0.32% (inactive)
10 | Clc1ccc(OCc2nc(-c3ccccn3)no2)c(Br)c1 | 82.5% | 92.5% (inactive) | 82.5% (inactive) | 55.6% (inactive) | 102% (inactive) | 3.96% (inactive) | 98.4% | 102% | -0.26% (inactive) | -8.67% (inactive)
11 | CCOC(=O)c1nnn(CC(=O)Nc2cccc(OC)c2)c1C(=O)OCC | 92.5% | 86.5% (inactive) | 92.5% (inactive) | 100% (inactive) | 83.7% (inactive) | -2.59% (inactive) | 86.3% | 83.7% | -4.53% (inactive) | 0.98% (inactive)
12 | C=CCn1c(-c2cccs2)nc2nc3ccccc3nc21 | 87% | 106% (inactive) | 87% (inactive) | 80.2% (inactive) | 54.3% (inactive) | -18.6% (inactive) | 72.9% | 54.3% | -1.82% (inactive) | -8.73% (inactive)
13 | C=CCC(NCc1ccco1)c1ccc(OC)cc1OC (stereo not given) | 96% | 98.5% (inactive) | 96% (inactive) | 99.1% (inactive) | 93% (inactive) | 7.67% (inactive) | 85.3% | 93% | -4.08% (inactive) | 0.36% (inactive)
14 | COc1ccccc1N1CCN(Cc2nnnn2CCc2ccccc2)CC1 | 88% | 112% (inactive) | 88% (inactive) | 91.5% (inactive) | 93.2% (inactive) | 3.56% (inactive) | 89.7% | 93.2% | 1.51% (inactive) | 25.6% (inactive)
15 | COc1ccccc1OCCSc1nc2ccccc2c(=O)[nH]1 | 81.5% | 105% (inactive) | 81.5% (inactive) | 84.6% (inactive) | 95.2% (inactive) | 15.1% (inactive) | 80.1% | 95.2% | -3.97% (inactive) | -4% (inactive)
16 | Cc1cc(C(=O)NCCN2CCCCC2C)n(-c2ccccc2)n1 (stereo not given) | 87.5% | 116% (inactive) | 87.5% (inactive) | 92.3% (inactive) | 92.6% (inactive) | 3.49% (inactive) | 89.1% | 92.6% | -2.8% (inactive) | -3.77% (inactive)
